Assay results reported in ChEMBL document CHEMBL1926666, “Synthesis of novel 3-cyclohexylpropanoic acid-derived nitrogen heterocyclic compounds and their evaluation for tuberculostatic activity” (Bioorg Med Chem, 2012).
≈ marks a conversion by molar mass, not a printed value. Calls of active or inactive are those of the source. The rule behind the calls is not given here.

Legend:
Brevibacterium linens = experiment: Antibacterial activity against Brevibacterium linens ATCC 9174 after 24 hrs by M7-A7 CLSI method; format: functional; details: ATCC 9174, 24 h
In short: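 Compounds dissolved in 100% DMSO at 5 mg/mL, then 1 mg/mL in 10% DMSO; serial dilutions in broth from 100 µg/mL final. B. linens: nutrient broth 24 h at 30 °C, inoculum 1 McFarland, 24 h with compounds. P. acnes: thioglycolate broth 72 h at 33 °C, inoculum 0.5 McFarland, 72 h anaerobic with compounds. MIC = lowest concentration with no visible growth, confirmed by A655.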

[1] = Growth inhibition of human skin fibroblasts at 10 ug/ml after 72 hrs by MTT assay; design: species or system Skin fibroblast; details: read-out: GI
In short: (§1)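 Neonatal human dermal fibroblasts in high-glucose DMEM with 5% cosmic calf serum, seeded 3 × 10³ cells/well and exposed to compounds for 72 h. MTT then added for 2.5 h; formazan solubilised in isopropanol and read at 550 nm; signal proportional to cell number.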

[2] = system: Mycobacterium tuberculosis; experiment: Antituberculosis activity against Mycobacterium tuberculosis H37Rv by twofold serial dilution method; format: functional
In short: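 Classical two-fold test-tube serial dilution in Youmans' modified Proskauer–Beck liquid medium with 10% bovine serum. Inocula from 14-day cultures. Compounds in ethylene glycol, 10 mg/mL stock, geometric dilutions in medium; 3.1, 6.2, 12.5, 25, 50 and 100 µg/mL evaluated. Incubation at 37 °C. MIC = lowest concentration inhibiting growth relative to a compound-free tube. INH, PZA and RMP served as reference drugs.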

[3] = Growth inhibition of human skin fibroblasts at 100 ug/ml after 72 hrs by MTT assay; design: species or system Skin fibroblast; details: read-out: GI; in short: as §1
Skin fibroblast = experiment: Stimulation of type 1 collagen output in human skin fibroblasts after at 10 to 100 ug/ml after 72 hrs by ELISA; format: functional
In short: (§2)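 Neonatal human dermal fibroblasts in high-glucose DMEM with 5% calf serum, 3 × 10³ cells/well, 72 h compound exposure. Conditioned media assayed for type I collagen by sandwich ELISA (affinity-purified antibodies, streptavidin/avidin-HRP, ABTS, 405 nm), quantified against a purified human collagen I standard curve. Expressed as % of untreated control. MAP and bFGF (15 ng/mL) served as positive controls.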

[4] = Stimulation of type 1 collagen output in human skin fibroblasts after at 100 ug/ml after 72 hrs by ELISA relative to control; format: functional, Skin fibroblast; in short: as §2

Compound | MIC (Brevibacterium linens) [µg/mL] | inhibition at 72 h, 10 ug/ml [1] [%] | MIC [2] [µg/mL] | inhibition at 72 h, 100 ug/ml [3] [%] | Activity (Skin fibroblast) | Activity [4] [%]
c1cnc2[nH]c(CCC3CCCCC3)nc2c1 | > 100 | 0 | 25 (≈ 109 µM) | 41 | inactive | –
O=[N+]([O-])c1cc(Cl)cc2[nH]c(CCC3CCCCC3)nc12 | > 100 | 0 | 12.5 (≈ 40.6 µM) | 18 | – | 166
O=C(CCC1CCCCC1)NNC(=S)Nc1ccc(Cl)cc1 | > 100 | – | 50 (≈ 147 µM) | – | inactive | –
NC(=O)c1cnccn1 [PYRAZINAMIDE] | – | – | 25 (≈ 203 µM) | – | – | –
c1ccc2c(c1)ccc1nc(CCC3CCCCC3)[nH]c12 | > 100 | 16 | 1.5 (≈ 5.39 µM) | 74 | inactive | –
CNC(=S)NNC(=O)CCC1CCCCC1 | > 100 | – | 50 (≈ 205 µM) | – | inactive | –
S=c1[nH]nc(CCC2CCCCC2)n1C1CCCCC1 | > 100 | – | 50 (≈ 170 µM) | – | inactive | –
C=CCn1c(CCC2CCCCC2)n[nH]c1=S | > 100 | – | 50 (≈ 199 µM) | – | inactive | –
CO[C@H]1/C=C/O[C@@]2(C)Oc3c(C)c(O)c4c(O)c(c(/C=N/N5CCN(C)CC5)c(O)c4c3C2=O)NC(=O)/C(C)=C\C=C\[C@H](C)[C@H](O)[C@@H](C)[C@@H](O)[C@@H](C)[C@H](OC(C)=O)[C@@H]1C [RIFAMPIN] | – | – | 1.2 (≈ 1.46 µM) | – | – | –
Cn1c(CCC2CCCCC2)n[nH]c1=S | > 100 | – | 50 (≈ 222 µM) | – | inactive | –
S=c1[nH]nc(CCC2CCCCC2)o1 | > 100 | – | 25 (≈ 118 µM) | – | inactive | –
S=c1[nH]nc(CCC2CCCCC2)n1-c1ccc(Cl)cc1 | > 100 | – | 50 (≈ 155 µM) | – | inactive | –
O=C(CCC1CCCCC1)NNC(=S)NC1CCCCC1 | > 100 | – | 50 (≈ 161 µM) | – | inactive | –
c1ccc2nc3cc4[nH]c(CCC5CCCCC5)nc4cc3nc2c1 | > 100 | 0 | 3.1 (≈ 9.38 µM) | 11 | inactive | –
O=C(CCC1CCCCC1)NN=C1SCCS1 | > 100 | – | 50 (≈ 184 µM) | – | inactive | –
C=CCNC(=S)NNC(=O)CCC1CCCCC1 | > 100 | – | 50 (≈ 186 µM) | – | inactive | –
CSC(=NNC(=O)CCC1CCCCC1)SC | > 100 | – | 50 (≈ 182 µM) | – | inactive | –
CC1(C)CNc2nnc(CCC3CCCCC3)n2C1 | > 100 | – | 50 (≈ 191 µM) | – | inactive | –
S=c1[nH]nc(CCC2CCCCC2)[nH]1 | > 100 | – | 50 (≈ 237 µM) | – | inactive | –
CSC(=S)NNC(=O)CCC1CCCCC1 | > 100 | – | 50 (≈ 192 µM) | – | inactive | –
NNC(=O)c1ccncc1 [ISONIAZID] | – | – | 0.5 (≈ 3.65 µM) | – | – | –
Cl.Cl.c1cc2nc(CCC3CCCCC3)[nH]c2cn1 | > 100 | 0 | 25 | 0 | inactive | –
Brc1cnc2[nH]c(CCC3CCCCC3)nc2c1 | > 100 | 17 | 6.5 (≈ 21.1 µM) | 100 | inactive | –
